Where two headings read alike, the source gives them in different places.
How the values were obtained:
NIH/3T3 cells = experiment: Viability; format: cell-based
[1] = test system: protein synthesis in DLBCL cells; experiment: O-propargyl puromycin; format: cell-based; conditions: concentrations relative to LD50, 4, 16 or 24 hours
Procedure, shortened: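 DLBCL cells treated 4, 16 or 24 h with test compound, silvestrol or carboplatin, at concentrations scaled to each agent's LD50. Cells pulsed with O-propargyl puromycin, washed twice in PBS and click-labelled with Alexa-488 azide. Flow cytometry gave mean fluorescence on live-gated cells, normalised to DMSO. Mean ± SEM, n=3; unpaired two-tailed t-tests with Benjamini–Krieger–Yekutieli correction.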

SNU-398 [2] = experiment: Western blot in SNU-398 cells; format: cell-based; conditions: 16 hours; for activity against mTORC1 targets (phosphorylation of S6 and 4EBP1): 200 nM rapamycin, 100 nM silvestrol, 1 μM elatol
SNU-398 [3] = experiment: Viability assay in SNU-398 cells; format: cell-based; conditions: for type of effect on SNU-398 cells: 72-hour treatment; for LD50: SNU-398, 72-hour treatment
[4] = test system: Non-Hodgkin Lymphoma cell lines; experiment: Viability assay; format: cell-based; conditions: for activity against non-Hodgkin lymphoma (NHL) cell lines (LD50): initial screen hits, DLBCL cell lines, Fig. 1A
Atf4−/− and WT MEFs = experiment: Viability; format: cell-based, Murine; conditions: Mus musculus, 72 h, read-out: IC50, viability, Atf4−/− MEFs, 72 hour
human chaperone HSP70 = human chaperone HSP70 (Homo sapiens, UniProt P0DMV8); experiment: Malachite green ATP hydrolysis counter-screen, HSP70; format: biochemical
Chain of human chaperone HSP70 (P0DMV8 whole entry): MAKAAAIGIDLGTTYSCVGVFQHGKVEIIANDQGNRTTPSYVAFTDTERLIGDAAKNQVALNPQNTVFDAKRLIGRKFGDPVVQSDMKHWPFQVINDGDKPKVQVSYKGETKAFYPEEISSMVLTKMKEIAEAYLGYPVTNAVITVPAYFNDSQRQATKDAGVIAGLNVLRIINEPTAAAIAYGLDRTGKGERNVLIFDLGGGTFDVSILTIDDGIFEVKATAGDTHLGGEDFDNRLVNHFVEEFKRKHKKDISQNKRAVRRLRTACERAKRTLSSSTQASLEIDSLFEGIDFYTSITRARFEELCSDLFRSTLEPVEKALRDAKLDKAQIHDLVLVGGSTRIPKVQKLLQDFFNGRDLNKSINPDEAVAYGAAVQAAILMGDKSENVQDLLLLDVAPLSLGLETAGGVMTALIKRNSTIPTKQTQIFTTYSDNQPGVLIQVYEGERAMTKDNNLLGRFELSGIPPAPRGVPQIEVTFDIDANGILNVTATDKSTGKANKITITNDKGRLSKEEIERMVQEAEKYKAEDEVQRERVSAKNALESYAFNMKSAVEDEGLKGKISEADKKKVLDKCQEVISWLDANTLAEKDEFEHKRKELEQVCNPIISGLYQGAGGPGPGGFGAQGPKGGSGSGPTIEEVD

DDX17 = DDX17 (Homo sapiens, UniProt Q92841); experiment: Malachite green ATP hydrolysis counter-screen, DDX17; format: biochemical
Chain of DDX17 (Q92841 whole entry, species assumed): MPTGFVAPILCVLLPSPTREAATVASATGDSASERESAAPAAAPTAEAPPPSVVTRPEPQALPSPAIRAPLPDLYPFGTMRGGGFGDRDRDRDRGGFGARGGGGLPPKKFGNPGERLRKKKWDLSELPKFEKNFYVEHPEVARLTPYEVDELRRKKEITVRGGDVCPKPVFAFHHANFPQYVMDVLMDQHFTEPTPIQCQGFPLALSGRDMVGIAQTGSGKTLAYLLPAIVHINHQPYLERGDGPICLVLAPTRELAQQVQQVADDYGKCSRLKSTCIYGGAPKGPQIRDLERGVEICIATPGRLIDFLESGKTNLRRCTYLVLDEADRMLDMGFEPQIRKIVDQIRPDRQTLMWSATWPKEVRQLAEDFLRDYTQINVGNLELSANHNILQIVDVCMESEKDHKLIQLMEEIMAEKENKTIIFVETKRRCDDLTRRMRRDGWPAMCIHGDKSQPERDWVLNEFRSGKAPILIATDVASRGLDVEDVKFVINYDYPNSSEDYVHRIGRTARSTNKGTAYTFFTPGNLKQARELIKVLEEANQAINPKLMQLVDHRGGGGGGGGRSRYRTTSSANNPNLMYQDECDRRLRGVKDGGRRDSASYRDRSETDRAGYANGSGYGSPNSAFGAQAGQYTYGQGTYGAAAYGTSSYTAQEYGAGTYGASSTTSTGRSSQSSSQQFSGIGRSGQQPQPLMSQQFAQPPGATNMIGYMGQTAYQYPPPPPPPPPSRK

[5] = test system: 97 oncogenic and related kinases; experiment: Commercial kinome screen; format: binding
HEK-293 cells = experiment: Dual-luciferase reporter assay; format: cell-based; conditions: eight-hour treatment
Procedure, shortened: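 HEK-293 cells (7 × 10^5) transfected with 400 ng of a dual-luciferase plasmid using Lipofectamine 3000. Treated 36 h after transfection for 8 h, then lysed with a dual-luciferase kit and read in triplicate. Luciferase units normalized to DMSO-treated cells; mean ± SEM, n=3.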

p97 = p97 (Homo sapiens, UniProt P55072); experiment: Malachite green ATP hydrolysis counter-screen, p97; format: biochemical
Chain of p97 (P55072 whole entry): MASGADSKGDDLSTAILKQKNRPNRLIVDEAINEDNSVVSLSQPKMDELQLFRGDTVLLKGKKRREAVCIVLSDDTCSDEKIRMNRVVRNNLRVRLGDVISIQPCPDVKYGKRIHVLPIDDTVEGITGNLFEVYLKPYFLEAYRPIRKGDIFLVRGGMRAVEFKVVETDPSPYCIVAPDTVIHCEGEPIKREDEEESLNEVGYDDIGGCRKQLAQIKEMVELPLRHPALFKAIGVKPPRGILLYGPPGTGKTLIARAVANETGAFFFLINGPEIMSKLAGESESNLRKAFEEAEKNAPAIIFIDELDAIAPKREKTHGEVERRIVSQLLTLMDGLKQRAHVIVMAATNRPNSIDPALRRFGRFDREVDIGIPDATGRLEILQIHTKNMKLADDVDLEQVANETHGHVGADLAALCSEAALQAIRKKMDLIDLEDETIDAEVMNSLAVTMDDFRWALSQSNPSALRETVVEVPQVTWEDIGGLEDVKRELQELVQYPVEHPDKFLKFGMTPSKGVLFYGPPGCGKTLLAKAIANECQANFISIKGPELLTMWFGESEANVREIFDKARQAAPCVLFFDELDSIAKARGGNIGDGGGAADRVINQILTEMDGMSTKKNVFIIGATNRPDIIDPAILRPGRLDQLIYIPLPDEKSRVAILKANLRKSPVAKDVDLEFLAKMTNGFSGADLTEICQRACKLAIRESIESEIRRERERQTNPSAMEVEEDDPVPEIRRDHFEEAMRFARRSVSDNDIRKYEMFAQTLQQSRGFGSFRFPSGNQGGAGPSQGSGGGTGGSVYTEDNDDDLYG

DLBCL cell lines [6] = experiment: Apoptosis assay; format: cell-based
Procedure, shortened: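 Flow-cytometric cell death: DLBCL cell lines treated as indicated for 24 h, alone or combined with the PERK inhibitor GSK2606414 or with 200 nM ISRIB. Cells washed once in ice-cold PBS, then co-stained with PE-Annexin V and 7-aminoactinomycin D. Mean ± SEM, n=3 biological replicates; unpaired two-tailed t-tests.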

DLBCL cell lines [7] = experiment: Proliferation assay; format: cell-based; conditions: three DLBCL cell lines, single elatol treatment
Procedure, shortened: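 Three DLBCL lines seeded on day 0 and given a single dose of DMSO vehicle or test compound at indicated concentrations. Viable cells counted daily by trypan blue exclusion. Mean ± SEM, n=3.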

[8] = test system: engrafted B16 murine melanoma cells; conditions: 10 mg/kg daily i.p. or p.o.; cited from earlier work
SU-DHL-6 flank tumors = experiment: SU-DHL-6 xenograft; format: in vivo
Procedure, shortened: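 Female SCID mice, 8–10 weeks old. 2 × 10^6 SU-DHL-6 cells, washed in ice-cold PBS and mixed 1:1 with matrigel, injected s.c. into the right flank. At 60 mm3, mice pair-matched to vehicle (sterile water, 5.2% tween-80, 5.2% PEG-400) or 20 mg/kg test compound i.p. daily for 5 days. Weight and tumor volume measured twice weekly; mean ± SEM, n=8.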

eIF4A1-K238E = eIF4A1-K238E (Homo sapiens, UniProt P60842, K238E); experiment: Malachite green ATP hydrolysis assay, eIF4A1-K238E mutant; format: biochemical
Chain of eIF4A1-K238E (P60842 whole entry K238E): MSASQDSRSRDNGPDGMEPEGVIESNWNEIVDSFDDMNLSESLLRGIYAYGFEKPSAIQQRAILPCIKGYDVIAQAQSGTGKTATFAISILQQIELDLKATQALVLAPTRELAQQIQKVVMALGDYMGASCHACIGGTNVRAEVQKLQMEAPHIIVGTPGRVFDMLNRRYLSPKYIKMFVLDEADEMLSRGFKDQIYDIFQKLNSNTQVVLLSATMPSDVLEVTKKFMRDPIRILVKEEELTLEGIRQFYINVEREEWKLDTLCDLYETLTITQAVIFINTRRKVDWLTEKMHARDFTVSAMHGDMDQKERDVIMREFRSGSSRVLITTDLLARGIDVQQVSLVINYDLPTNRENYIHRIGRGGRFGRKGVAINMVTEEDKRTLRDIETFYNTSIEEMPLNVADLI
Procedure, shortened: (§1)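 Malachite green ATPase run at 37 °C for 1 h. eIF4A1 wild-type, K82R (500 nM) or K238E (500 nM) in 20 mM MES-NaOH pH 6.0, 100 mM potassium acetate, 2.5 mM MgCl2, 1% glycerol, 1 mM DTT. ATP gradient 0–2 mM. Aliquot mixed with 9.3 µM malachite green, 53 mM ammonium molybdate, 1 M HCl, 0.04% Tween 20. Mean ± SEM, n=3.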

[9] = test system: eIF2α-S51 A/A and S/S MEFs; experiment: Viability; format: cell-based, Murine; conditions: Mus musculus, 72 h
[10] = test system: Harvard/Wellcome cancer cell line collection; experiment: Growth inhibition screen, Harvard/Wellcome cell line collection; format: cell-based; conditions: 344/924 cell lines
eIF4A1 helicase activity = eIF4A1 helicase activity (Homo sapiens, UniProt P60842); experiment: Fluorescence-based helicase assay; format: biochemical; conditions: cell-free, RNA unwinding de-quenching
Chain of eIF4A1 helicase activity (P60842 whole entry): as the sequence (P60842 whole entry K238E) above, with E238K counted along it

eIF4A1 [11] = target: T1, eIF4A1 (Homo sapiens, UniProt P60842); experiment: Malachite green ATP hydrolysis assay, wildtype eIF4A1; format: biochemical
T1 sequence (P60842 whole entry): as the sequence (P60842 whole entry K238E) above, with E238K counted along it
Procedure, shortened: as §1

[12] = Tolerability in non-tumor bearing SCID mice; format: in vivo; conditions: for tolerability: non-tumor bearing SCID mice
Procedure, shortened: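 Non-tumor-bearing female SCID mice, 8–10 weeks old, dosed i.p. daily for 5 days at 10, 20 or 30 mg/kg and monitored for weight and activity. Complete blood counts (white blood cells, hemoglobin, platelets) measured on a Hemavet950. For 20 mg/kg: mean ± SEM, n=17 vehicle and 7 treated.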

OCI-Ly3 = experiment: Protein; format: cell-based; conditions: OCI-Ly3, Fig. S3D
eIF4A1-K82R = eIF4A1-K82R (Homo sapiens, UniProt P60842, K82R); experiment: Malachite green ATP hydrolysis assay, eIF4A1-K82R mutant; format: biochemical
Chain of eIF4A1-K82R (P60842 whole entry K82R): as the sequence (P60842 whole entry K238E) above, with K82R, E238K counted along it
Procedure, shortened: as §1

[13] = Single-dose maximum tolerated dose study; format: in vivo; conditions: for tolerability, single dose: five female CD-1 mice
eIF4A1 [14] = target: T1, eIF4A1; experiment: Isothermal titration calorimetry; format: binding
Procedure, shortened: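 eIF4A dialysed 12 h against 20 mM MES-KOH pH 6.0, 10 mM potassium acetate, 2.5 mM MgCl2, 1% glycerol, 1 mM DTT. Protein was matched to 2% DMSO, degassed and placed in the cell. 12–20 injections of 0.2 mM test compound in the same buffer, every 200 s over 3000 s. Peaks integrated to 75 s post-injection and fit to an independent binding model. Replicates run at 25 and 10 µM eIF4A.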

OCI-Ly3 xenograft = experiment: OCI-Ly3 xenograft; format: in vivo
Procedure, shortened: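 Female SCID mice, 8–10 weeks old. 10 × 10^6 OCI-Ly3 cells, washed in ice-cold PBS and mixed 1:1 with matrigel, implanted s.c. in the flank. Tumors dissected at 500 mm3, dissociated, and 1 × 10^6 serially transplanted cells implanted s.c. At ≥50 mm3, mice pair-matched to vehicle or 40 mg/kg i.p. twice weekly. Weight and tumor volume monitored twice weekly; n=8; two-way ANOVA.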

[15] = test system: primary chronic lymphocytic leukemia (CLL) cells; experiment: OPP labeling in primary CLL patient cells; format: cell-based
[16] = test system: normal human peripheral-blood mononuclear cells; experiment: Potency against normal peripheral-blood mononuclear cells; format: cell-based; conditions: Fig. S1B
DDX39A = DDX39A (Homo sapiens, UniProt O00148); experiment: Malachite green ATP hydrolysis counter-screen, DDX39A; format: biochemical
Chain of DDX39A (O00148 whole entry, species assumed): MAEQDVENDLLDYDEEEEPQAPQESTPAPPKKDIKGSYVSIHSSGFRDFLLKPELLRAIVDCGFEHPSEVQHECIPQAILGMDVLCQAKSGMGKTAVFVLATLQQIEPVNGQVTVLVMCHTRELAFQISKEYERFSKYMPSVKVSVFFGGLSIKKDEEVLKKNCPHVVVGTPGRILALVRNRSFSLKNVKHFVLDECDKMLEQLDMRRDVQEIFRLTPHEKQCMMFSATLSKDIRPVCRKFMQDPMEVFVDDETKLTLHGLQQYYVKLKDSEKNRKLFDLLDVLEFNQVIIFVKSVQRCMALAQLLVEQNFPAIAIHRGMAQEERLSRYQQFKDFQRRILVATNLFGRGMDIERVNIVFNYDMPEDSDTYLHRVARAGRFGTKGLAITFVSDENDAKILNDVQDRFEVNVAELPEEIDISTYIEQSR

[17] = target: bacterial chaperonin GroEL (Escherichia coli, UniProt P0A6F5); experiment: Malachite green ATP hydrolysis counter-screen, GroEL; format: biochemical
Chain of bacterial chaperonin GroEL (P0A6F5 whole entry): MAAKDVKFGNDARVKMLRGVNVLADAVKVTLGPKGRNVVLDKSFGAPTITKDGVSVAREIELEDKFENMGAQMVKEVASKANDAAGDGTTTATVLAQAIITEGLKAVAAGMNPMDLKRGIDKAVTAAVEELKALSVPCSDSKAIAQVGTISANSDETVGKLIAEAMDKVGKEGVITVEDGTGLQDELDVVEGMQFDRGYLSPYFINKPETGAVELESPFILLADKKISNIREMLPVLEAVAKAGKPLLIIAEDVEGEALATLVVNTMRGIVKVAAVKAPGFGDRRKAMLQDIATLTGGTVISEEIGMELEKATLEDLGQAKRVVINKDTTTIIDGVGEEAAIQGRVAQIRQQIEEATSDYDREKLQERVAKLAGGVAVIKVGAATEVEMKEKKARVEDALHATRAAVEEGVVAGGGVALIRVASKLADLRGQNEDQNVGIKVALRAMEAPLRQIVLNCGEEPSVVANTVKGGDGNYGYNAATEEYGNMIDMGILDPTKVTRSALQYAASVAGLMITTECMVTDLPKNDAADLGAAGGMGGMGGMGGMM

DDX3 = DDX3 (Homo sapiens, UniProt O00571); experiment: Malachite green ATP hydrolysis counter-screen, DDX3; format: biochemical
Chain of DDX3 (O00571 whole entry, species assumed): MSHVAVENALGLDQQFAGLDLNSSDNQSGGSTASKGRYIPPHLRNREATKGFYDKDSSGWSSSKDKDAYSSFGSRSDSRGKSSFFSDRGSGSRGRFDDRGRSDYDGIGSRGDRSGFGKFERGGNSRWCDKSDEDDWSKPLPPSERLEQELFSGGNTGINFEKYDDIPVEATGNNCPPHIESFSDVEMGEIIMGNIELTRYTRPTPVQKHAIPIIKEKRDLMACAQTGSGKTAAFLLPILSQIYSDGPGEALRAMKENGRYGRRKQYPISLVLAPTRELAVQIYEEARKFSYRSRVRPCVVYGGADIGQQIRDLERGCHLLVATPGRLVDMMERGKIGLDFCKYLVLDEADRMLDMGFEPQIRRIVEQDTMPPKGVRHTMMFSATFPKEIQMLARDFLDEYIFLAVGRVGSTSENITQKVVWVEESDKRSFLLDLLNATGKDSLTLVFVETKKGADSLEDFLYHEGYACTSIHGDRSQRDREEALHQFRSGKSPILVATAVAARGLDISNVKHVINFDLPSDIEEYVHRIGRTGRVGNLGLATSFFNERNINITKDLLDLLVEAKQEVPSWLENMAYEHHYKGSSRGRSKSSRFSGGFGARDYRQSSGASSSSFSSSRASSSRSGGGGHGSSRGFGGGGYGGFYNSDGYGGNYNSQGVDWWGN

OCI-Ly3 cells = experiment: Polysome profiling; format: cell-based; conditions: OCI-Ly3, 2 μM elatol

N.N.O=C([O-])C1(C(=O)[O-])CCC1.[Pt+2] [carboplatin]
change in drug sensitivity on eIF4A1 knockdown (NIH/3T3 cells; NIH-3T3 shRLuc vs sh4A1): no change in drug sensitivity
protein synthesis measured by incorporation of OPP [1]: no significant decline

CO[C@H]1C[C@@H]2CC[C@@H](C)[C@@](O)(O2)C(=O)C(=O)N2CCCC[C@H]2C(=O)O[C@H]([C@H](C)C[C@@H]2CC[C@@H](O)[C@H](OC)C2)CC(=O)[C@H](C)/C=C(\C)[C@@H](O)[C@@H](OC)C(=O)[C@H](C)C[C@H](C)/C=C/C=C/C=C/1C [rapamycin, reference compound]
activity against mTORC1 targets (phosphorylation of S6 and 4EBP1) (SNU-398 [2]): potently inhibits phosphorylation
type of effect on SNU-398 cells (SNU-398 [3]): cytostatic

C=C1C[C@H](O)[C@H](Br)C(C)(C)[C@@]12CCC(C)=C(Cl)C2 [elatol]
toxic concentration in the preliminary screen of cancer cell lines ([4]; preliminary screen): less than 1 μM
fold less potent than silvestrol ([4]; sensitive tumor cells in vitro): 5–10 fold
IC50 (Atf4−/− and WT MEFs): 2780 nM
protein synthesis measured by incorporation of OPP [1]: global decline of protein synthesis
activity against ATP hydrolysis by HSP70 (human chaperone HSP70): no activity
activity against ATP hydrolysis by DDX17 (DDX17): no activity
activity against 97 oncogenic and related kinases [5]: no activity
cap-dependent versus IRES driven luciferase expression (HEK-293 cells): down-regulated cap-dependent protein translation more strongly than cap-independent IRES driven expression
activity against ATP hydrolysis by p97 (p97): no activity
effect of ISRIB on elatol's toxicity (DLBCL cell lines [6]; OCI-Ly3 cells, combination with 200 nM ISRIB): no effect
effect of PERK inhibitor GSK2606414 on elatol's potency (DLBCL cell lines [6]; annexin V staining, 24 hours, combination with PERKi): no significant reversal
apoptosis (DLBCL cell lines [6]; by 24 hours, most sensitive DLBCL line): greater than 50%
effect on proliferation (DLBCL cell lines [7]): completely halted proliferation
antitumor activity [8]: antitumor activity
time tumor growth was halted from the start of treatment (SU-DHL-6 flank tumors; 20 mg/kg i.p. daily for 5 days, one cycle): 12 days
tolerability in tumor-bearing mice (SU-DHL-6 flank tumors; 20 mg/kg i.p. daily, first five-day cycle): weight loss and overt signs of toxicity
IC50 (eIF4A1-K238E): 34200 ± 12800 nM
IC50 ([9]; read-out: IC50, viability, eIF2α-S51 A/A MEFs, 72 hour): 1030 nM
IC50 ([9]; read-out: IC50, viability, eIF2α-S51 S/S MEFs, 72 hour): 1400 nM
share of cell lines having IC50 < 1μM [10]: 37%
effect on eIF4A1 helicase activity (eIF4A1 helicase activity): inhibition
IC50 (eIF4A1 [11]): 16400 nM
tolerability ([12]; 10 mg/kg daily x 5 days i.p.): neither 10 mg/kg nor 20 mg/kg resulted in signs of toxicity
Day 5 complete blood counts versus vehicle ([12]; 20 mg/kg daily for 5 days): no differences
tolerability ([12]; 20 mg/kg daily x 5 days i.p.): neither 10 mg/kg nor 20 mg/kg resulted in signs of toxicity
tolerability ([12]; 30 mg/kg daily i.p., stopped after three days): weight loss and reduced animal activity
concentration at which mRNA reductions become significant (OCI-Ly3): 500 to 1000 nM
concentration at which protein-expression changes begin (OCI-Ly3): 100 nM
IC50 (eIF4A1-K82R): 85500 ± 31800 nM
tolerability, single dose ([13]; 50 mg/kg single i.p. dose): tolerated 50 mg/kg without issue
tolerability, single dose ([13]; 65 mg/kg single i.p. dose): tolerated 65 mg/kg without issue
mice dying or moribund requiring sacrifice ([13]; 80 mg/kg single i.p. dose, within five days): 3/5
mortality, single dose ([13]; 100 mg/kg single i.p. dose, within five days): all five animals in group 2 died
tolerated dose relative to silvestrol ([13]; CD-1, SCID, mouse, in vivo, 14 days): ~ 100 x
Kd (eIF4A1 [14]): 1980 ± 310 nM
tolerability in tumor-bearing mice (OCI-Ly3 xenograft; 40 mg/kg i.p. twice per week): well-tolerated
tumor growth compared to vehicle-treated controls (OCI-Ly3 xenograft; 40 mg/kg i.p. twice per week, p=0.0117): significant reduction of tumor growth
tolerability in tumor-bearing mice (OCI-Ly3 xenograft; single dose at 65 mg/kg, OCI-Ly3 engrafted SCID mice): morbidity and weight loss
protein translation measured by OPP labeling ([15]; primary CLL cells stimulated with anti IgM): significantly reduced protein translation
OPP labeling ([15]; unstimulated primary CLL cells, or non-malignant T-cells): did not significantly inhibit OPP labeling
activity against mTORC1 targets (phosphorylation of S6 and 4EBP1) (SNU-398 [2]): no activity
ATF4 expression (SNU-398 [2]; SNU-398, 1 μM elatol): induced expression of the transcription factor ATF4
potency against normal PBMC relative to tumor lines [16]: less potent
activity against ATP hydrolysis by DDX39A (DDX39A): no activity
activity against ATP hydrolysis by GroEL [17]: no activity
activity against ATP hydrolysis by DDX3 (DDX3): no activity
polysome translation (OCI-Ly3 cells; 16 hours): complete elimination of polysome translation
polysome translation (OCI-Ly3 cells; two-hour treatment): moderately reduced polysome translation
type of effect on SNU-398 cells (SNU-398 [3]): highly cytotoxic
LD50 (SNU-398 [3]): 219 nM

COC(=O)[C@H]1[C@@H](O)[C@@]2(O)c3c(OC)cc(O[C@@H]4O[C@@H]([C@H](O)CO)CO[C@H]4OC)cc3O[C@@]2(c2ccc(OC)cc2)[C@@H]1c1ccccc1 [silvestrol]
increased potency of silvestrol relative to elatol (NIH/3T3 cells; 3T3 fibroblasts, Fig. 5F): > 500 x
protein synthesis measured by incorporation of OPP [1]: global decline of protein synthesis
activity against mTORC1 targets (phosphorylation of S6 and 4EBP1) (SNU-398 [2]): no activity
type of effect on SNU-398 cells (SNU-398 [3]): highly cytotoxic
LD50 (SNU-398 [3]): 41 nM

C=C1CC[C@@](C)(c2cc(Br)c(C)cc2O)[C@H]1C [allolaurinterol, reference compound]
activity against non-Hodgkin lymphoma (NHL) cell lines (LD50) [4]: > 10 µM

CC(C)=C[C@@H]1C[C@H](C)c2c(O)cc(C)c3c2C1=C(C)C(=O)C3=O [elisabatin A, reference compound]
activity against non-Hodgkin lymphoma (NHL) cell lines (LD50) [4]: > 10 µM
